Format in all cases: functional
For assay [1], the system named is Staphylococcus aureus. Put plainly: Antibacterial activity against methicillin resistant Staphylococcus aureus ATCC 700787 by microdilution method. In short, it runs like this: (§1)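 Broth microdilution MIC in cation-adjusted Mueller Hinton II broth. Compounds were made up at 2 mg/mL (starting solution) in DMF plus broth, with DMF ≤0.5% of media, then serially diluted in broth. Inoculum was a 0.5 McFarland suspension, 0.2 mL diluted into 40 mL broth and added to wells. Drug-free controls were included. MIC was the well with no turbidity versus controls; each strain was tested at least in triplicate.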

Assay [2] concerns Staphylococcus aureus. Put plainly: Antibacterial activity against methicillin resistant Staphylococcus aureus ATCC 700698 by microdilution method. The method in brief:
as §1

In assay [3] the test system is Staphylococcus aureus. Put plainly: Antibacterial activity against methicillin resistant Staphylococcus aureus ATCC BAA-39 by microdilution method. The method in brief:
as §1

Assay [4] relates to Staphylococcus aureus. The experiment in a line: Antibacterial activity against methicillin resistant Staphylococcus aureus ATCC 34404 by microdilution method. In short, it runs like this: as §1
Assay [5] relates to Staphylococcus aureus. Put plainly: Antibacterial activity against methicillin resistant Staphylococcus aureus ATCC BAA-1680 by microdilution method. The method in brief: as §1

Values after ≈ are worked out from the molar mass of the structure shown.

For the molecule `O=C(O)c1cn(C2CC2)c2cc(N3CCNCC3)c(F)cc2c1=O` [CIPROFLOXACIN], the MIC against Staphylococcus aureus [1] was 62.5 µg/mL (≈ 189 µM).

In the case of `CC(C)C(C(=O)O)N1C(=O)/C(=C/c2ccccc2Cl)SC1=S` (stereo not given), the MIC with Staphylococcus aureus [1], in the assay with Staphylococcus aureus [2] and against Staphylococcus aureus [3] was 62.5 µg/mL (≈ 176 µM) throughout.

On to `O=C(O)C(Cc1ccccc1)N1C(=O)/C(=C/c2cccc(Oc3ccccc3)c2)SC1=S` (stereo not given), for which the minimum inhibitory concentration (MIC) is 1.95 µg/mL (≈ 4.22 µM) against Staphylococcus aureus [4]; 3.9 µg/mL (≈ 8.45 µM) with Staphylococcus aureus [1]; 3.9 µg/mL (≈ 8.45 µM) against Staphylococcus aureus [2]; 3.9 µg/mL (≈ 8.45 µM) in the assay with Staphylococcus aureus [3]; 1.95 µg/mL (≈ 4.22 µM) with Staphylococcus aureus [5].

For `CCCC(C(=O)O)N1C(=O)/C(=C/c2ccc(Cl)cc2Cl)SC1=S` (stereo not given), the MIC with Staphylococcus aureus [4], in the assay on Staphylococcus aureus [1], in the assay on Staphylococcus aureus [2], against Staphylococcus aureus [3] and in the assay with Staphylococcus aureus [5] was 15.6 µg/mL (≈ 40 µM) throughout.

As to `O=C(O)CN1C(=O)/C(=C/C=C/c2ccccc2)SC1=S`, the MIC in the assay on Staphylococcus aureus [4], in the assay with Staphylococcus aureus [1], with Staphylococcus aureus [2], against Staphylococcus aureus [3] and in the assay on Staphylococcus aureus [5] was 250 µg/mL (≈ 819 µM) throughout.

With `O=C(O)C(Cc1ccccc1)N1C(=O)/C(=C/c2ccc(Cl)cc2Cl)SC1=S` (stereo not given), the MIC with Staphylococcus aureus [4], against Staphylococcus aureus [1], in the assay on Staphylococcus aureus [2], in the assay with Staphylococcus aureus [3] and in the assay with Staphylococcus aureus [5] was 15.6 µg/mL (≈ 35.6 µM) each time.

On to `O=C(O)CN1C(=O)/C(=C/c2ccc([N+](=O)[O-])cc2)SC1=S`, for which the MIC against Staphylococcus aureus [4], with Staphylococcus aureus [1], with Staphylococcus aureus [2], with Staphylococcus aureus [3] and in the assay with Staphylococcus aureus [5] was 250 µg/mL (≈ 771 µM) each time.

For the molecule `O=C(O)CN1C(=O)/C(=C/c2ccc(Cl)c(Cl)c2)SC1=S`, the MIC in the assay on Staphylococcus aureus [4], in the assay on Staphylococcus aureus [1], in the assay on Staphylococcus aureus [2], in the assay with Staphylococcus aureus [3] and in the assay on Staphylococcus aureus [5] was 125 µg/mL (≈ 359 µM) in each case.

For the molecule `CC(C)C(C(=O)O)N1C(=O)/C(=C/c2cccc3ccccc23)SC1=S` (stereo not given), the MIC in the assay with Staphylococcus aureus [4], against Staphylococcus aureus [1], against Staphylococcus aureus [2], in the assay with Staphylococcus aureus [3] and with Staphylococcus aureus [5] was 62.5 µg/mL (≈ 168 µM) in each case.

For the molecule `O=C(O)CN1C(=O)/C(=C/c2cccc(Oc3ccccc3)c2)SC1=S`, the MIC against Staphylococcus aureus [4], against Staphylococcus aureus [1], against Staphylococcus aureus [2], in the assay on Staphylococcus aureus [3] and with Staphylococcus aureus [5] was 31.2 µg/mL (≈ 84.1 µM) throughout.

As for `O=C(O)CN1C(=O)/C(=C/C2CCCCC2)SC1=S`, the MIC against Staphylococcus aureus [4], in the assay with Staphylococcus aureus [1], against Staphylococcus aureus [2], in the assay with Staphylococcus aureus [3] and in the assay with Staphylococcus aureus [5] was 31.2 µg/mL (≈ 109 µM) throughout.

Regarding `CC(C(=O)O)N1C(=O)/C(=C/c2ccc(Cl)cc2Cl)SC1=S` (stereo not given), the MIC with Staphylococcus aureus [1], in the assay with Staphylococcus aureus [2] and with Staphylococcus aureus [3] was 125 µg/mL (≈ 345 µM) throughout.

For `CCSCC(C(=O)O)N1C(=O)/C(=C/c2ccc(Cl)cc2Cl)SC1=S` (stereo not given), the MIC with Staphylococcus aureus [4], against Staphylococcus aureus [1], against Staphylococcus aureus [2], against Staphylococcus aureus [3] and in the assay with Staphylococcus aureus [5] was 31.2 µg/mL (≈ 74 µM) throughout.

With `O=C(O)CN1C(=O)/C(=C/c2ccnc3ccccc23)SC1=S`, the MIC in the assay on Staphylococcus aureus [4] was 200 µg/mL (≈ 605 µM); in the assay with Staphylococcus aureus [1] it was 250 µg/mL (≈ 757 µM); in the assay with Staphylococcus aureus [2] it was 500 µg/mL (≈ 1510 µM); against Staphylococcus aureus [3], 500 µg/mL (≈ 1510 µM); against Staphylococcus aureus [5], 250 µg/mL (≈ 757 µM).

On to `CC(C)C(C(=O)O)N1C(=O)/C(=C/c2ccc(Cl)cc2Cl)SC1=S` (stereo not given), for which the MIC with Staphylococcus aureus [4], in the assay with Staphylococcus aureus [1], against Staphylococcus aureus [2], in the assay on Staphylococcus aureus [3] and with Staphylococcus aureus [5] was 15.6 µg/mL (≈ 40 µM) throughout.

For `CC(C)C(C(=O)O)N1C(=O)/C(=C/c2ccc(F)cc2)SC1=S` (stereo not given), the MIC with Staphylococcus aureus [1], against Staphylococcus aureus [2] and in the assay on Staphylococcus aureus [3] was 62.5 µg/mL (≈ 184 µM) each time.

Consider `CC1(C)S[C@@H]2[C@H](NC(=O)Cc3ccccc3)C(=O)N2[C@H]1C(=O)O` [PENICILLIN G], for which the MIC against Staphylococcus aureus [4] is 31.2 µg/mL (≈ 93.5 µM); in the assay with Staphylococcus aureus [1], 31.2 µg/mL (≈ 93.5 µM); against Staphylococcus aureus [2], 15.6 µg/mL (≈ 46.7 µM); with Staphylococcus aureus [3], 31.2 µg/mL (≈ 93.5 µM); in the assay on Staphylococcus aureus [5] it was 62.5 µg/mL (≈ 187 µM).

As to `O=C(O)C(Cc1ccccc1)N1C(=O)/C(=C/c2ccccc2[N+](=O)[O-])SC1=S` (stereo not given), the MIC came out at 125 µg/mL (≈ 302 µM) in the assay on Staphylococcus aureus [4]; 125 µg/mL (≈ 302 µM) with Staphylococcus aureus [1]; 62.5 µg/mL (≈ 151 µM) against Staphylococcus aureus [2]; 62.5 µg/mL (≈ 151 µM) against Staphylococcus aureus [3]; 62.5 µg/mL (≈ 151 µM) against Staphylococcus aureus [5].

As to `COc1ccc(/C=C2\SC(=S)N(CC(=O)O)C2=O)cc1`, the MIC against Staphylococcus aureus [4] was determined as 200 µg/mL (≈ 646 µM); in the assay on Staphylococcus aureus [1] it was 250 µg/mL (≈ 808 µM); against Staphylococcus aureus [2], 250 µg/mL (≈ 808 µM); with Staphylococcus aureus [3] it was 250 µg/mL (≈ 808 µM); with Staphylococcus aureus [5], 250 µg/mL (≈ 808 µM).

Regarding `CN[C@H](CC(C)C)C(=O)N[C@H]1C(=O)N[C@@H](CC(N)=O)C(=O)N[C@H]2C(=O)N[C@H]3C(=O)N[C@H](C(=O)N[C@H](C(=O)O)c4cc(O)cc(O)c4-c4cc3ccc4O)[C@H](O)c3ccc(c(Cl)c3)Oc3cc2cc(c3O[C@@H]2O[C@H](CO)[C@@H](O)[C@H](O)[C@H]2O[C@H]2C[C@](C)(N)[C@H](O)[C@H](C)O2)Oc2ccc(cc2Cl)[C@H]1O` [VANCOMYCIN], the MIC is at most 0.97 µg/mL with Staphylococcus aureus [4]; 1.95 µg/mL (≈ 1.35 µM) in the assay on Staphylococcus aureus [1]; at most 0.97 µg/mL against Staphylococcus aureus [2]; at most 0.97 µg/mL with Staphylococcus aureus [3]; at most 0.97 µg/mL in the assay with Staphylococcus aureus [5].

Turning to `CC(C)CC(C(=O)O)N1C(=O)/C(=C/c2ccc(Cl)cc2Cl)SC1=S` (stereo not given), the MIC against Staphylococcus aureus [4], with Staphylococcus aureus [1], with Staphylococcus aureus [2], in the assay on Staphylococcus aureus [3] and against Staphylococcus aureus [5] was 15.6 µg/mL (≈ 38.6 µM) throughout.

In the case of `O=C(O)CN1C(=O)/C(=C/c2ccccc2[N+](=O)[O-])SC1=S`, the MIC in the assay on Staphylococcus aureus [4], against Staphylococcus aureus [1], in the assay with Staphylococcus aureus [2], with Staphylococcus aureus [3] and with Staphylococcus aureus [5] was 62.5 µg/mL (≈ 193 µM) throughout.

(Values after ChEMBL document CHEMBL1629498, “The synthesis of phenylalanine-derived C5-substituted rhodanines and their activity against selected methicillin-resistant Staphylococcus aureus (MRSA) strains” (2010).)
